Results as given in ChEMBL document CHEMBL3227985, “N-Alkylated 2-aminotetralins: central dopamine-receptor stimulating activity” (J Med Chem, 1979).
Activity calls are given as the source filed them. No cut-off for these calls is given here.

Tests used:
Rattus norvegicus [1] = assay: Central noradrenaline receptor stimulating activity in Sprague-Dawley rat assessed as reduction in DOPA accumulation in hemispheral portion of cerebrum at 2 umol/kg, sc by spectrophotometric method; type: functional, organism-based
In short: (§1)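 Male Sprague-Dawley rats (200-350 g), reserpinized. Compounds dissolved in saline immediately before use, neutral pH, 10 mL/kg, given sc over a dose range. Aromatic-L-amino-acid decarboxylase inhibited (100 mg/kg). Dopa and 5-HTP accumulation measured spectrophotometrically in striatum, limbic forebrain and remaining hemispheral portions. ED50 = dose giving 50% of maximal reduction versus control portions, estimated from dose-response curves. Experiments run 9–12 a.m.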

Rattus norvegicus [2] = assay: Central serotonin receptor stimulating activity in Sprague-Dawley rat assessed as reduction in 5-HTP accumulation in limbic region of brain at 2 umol/kg, sc by spectrophotometric method; type: functional, organism-based; settings: Limbic system; in short: as §1
Rattus norvegicus [3] = assay: Toxicity in sc dosed Sprague-Dawley rat assessed as gross behaviour at ED50; type: organism-based; settings: in vivo
Rattus norvegicus [4] = assay: Central serotonin receptor stimulating activity in Sprague-Dawley rat assessed as reduction in 5-HTP accumulation in striatum of brain at 2 umol/kg, sc by spectrophotometric method; type: functional, organism-based; in short: as §1
Rattus norvegicus [5] = assay: Central dopamine receptor stimulating activity in Sprague-Dawley rat assessed as reduction in DOPA accumulation in limbic region of brain at 2 umol/kg, sc by spectrophotometric method; type: functional; settings: Limbic system; in short: as §1
Rattus norvegicus [6] = assay: Central serotonin receptor stimulating activity in Sprague-Dawley rat assessed as reduction in 5-HTP accumulation in hemispheral portion of cerebrum at 2 umol/kg, sc by spectrophotometric method; type: functional, organism-based; in short: as §1
Rattus norvegicus [7] = assay: Central dopamine receptor stimulating activity in Sprague-Dawley rat assessed as reduction in DOPA accumulation in striatum of brain at 2 umol/kg, sc by spectrophotometric method; type: functional; in short: as §1
Rattus norvegicus [8] = assay: Central dopamine receptor stimulating activity in reserpenized Sprague-Dawley rat assessed as latency period of motor activity at 2 umol/kg, sc measured 6 hrs post-reserpine challenge by motility meter analysis; type: functional
In short: (§2)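 Male Sprague-Dawley rats (200-350 g) given reserpine 10 mg/kg ip 6 h before testing. Drug in saline, 2 µmol/kg sc in the neck. Rats then placed singly in photocell motility meters. Counts recorded per 5-min period until effect ceased (<10 counts/5 min), giving duration and AUC. Means of four to six recordings. Testing 1–6 p.m.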

Rattus norvegicus [9] = assay: Central dopamine receptor stimulating activity in reserpenized Sprague-Dawley rat assessed as duration of action of motor activity at 2 umol/kg, sc measured 6 hrs post-reserpine challenge by motility meter analysis; type: functional; in short: as §2

SMILES	Activity (Rattus norvegicus [1])	Activity (Rattus norvegicus [2])	Activity (Rattus norvegicus [3])	Activity (Rattus norvegicus [4])	ED50 (Rattus norvegicus [5]) [µmol/kg]	Activity (Rattus norvegicus [6])	ED50 (Rattus norvegicus [7]) [µmol/kg]	Time (Rattus norvegicus [8]) [min]	Time (Rattus norvegicus [9]) [min]
Br.CCCN(C)C1CCc2c(O)cccc2C1 (centres undefined)	inactive	inactive	Non-toxic	inactive	0.023	inactive	0.029	0	73
CCCNC1CCc2c(cccc2OC)C1.Cl (centres undefined)	inactive	inactive	Non-toxic	inactive	0.37	inactive	0.43	–	–
CCCN(CCC)C1CCc2c(ccc(OC)c2OC)C1.Cl (centres undefined)	inactive	inactive	Non-toxic	inactive	0.057	inactive	0.058	–	–
Br.CCNC1CCc2c(O)cccc2C1 (centres undefined)	inactive	inactive	Non-toxic	inactive	0.072	inactive	0.066	3	50
CCCCCN(CCC)C1CCc2c(cccc2OC)C1.O=C(O)C(=O)O (centres undefined)	inactive	inactive	Non-toxic	inactive	0.092	inactive	0.101	15	93
CCCN(CC(C)(C)C)C1CCc2c(O)cccc2C1.Cl (centres undefined)	inactive	inactive	Non-toxic	inactive	0.2	inactive	0.12	9	68
Br.CCCN(C(C)C)C1CCc2c(O)cccc2C1 (centres undefined)	inactive	inactive	Non-toxic	inactive	0.07	inactive	0.087	4	55
Br.CNC1CCc2c(O)cccc2C1 (centres undefined)	inactive	inactive	Non-toxic	inactive	1.1	inactive	1.2	–	–
Br.CC(C)NC1CCc2c(O)cccc2C1 (centres undefined)	inactive	inactive	Non-toxic	inactive	> 5	inactive	–	–	–
Br.CCCNC1CCc2c(O)cccc2C1 (centres undefined)	inactive	inactive	Non-toxic	inactive	0.04	inactive	0.046	0	45
CCCCCN(CCC)C1CCc2c(O)cccc2C1.Cl (centres undefined)	inactive	inactive	Non-toxic	inactive	0.01	inactive	0.019	0	75
CCCCN(CC)C1CCc2c(cccc2OC)C1.Cl (centres undefined)	inactive	inactive	Non-toxic	inactive	0.068	inactive	0.079	16	140
Br.CN(C)C1CCc2c(O)cccc2C1 (centres undefined)	inactive	inactive	Non-toxic	inactive	0.39	inactive	0.19	–	–
CCCN(C)C1CCc2c(cccc2OC)C1.Cl (centres undefined)	inactive	inactive	Non-toxic	inactive	0.12	inactive	0.096	15	69
Br.CCCCN(CCCC)C1CCc2c(O)cccc2C1 (centres undefined)	inactive	inactive	Non-toxic	inactive	2.9	inactive	2.7	–	–
Br.NC1CCc2c(O)cccc2C1 (centres undefined)	inactive	inactive	Non-toxic	inactive	> 5	inactive	–	–	–
CCCN(CCc1ccccc1)C1CCc2c(O)cccc2C1.Cl (centres undefined)	inactive	inactive	Non-toxic	inactive	0.022	inactive	0.017	0	53
Br.CCCN(CCC)C1CCc2c(ccc(O)c2O)C1 (centres undefined)	inactive	inactive	Non-toxic	inactive	0.007	inactive	0.007	0	193
CCCN(CCc1ccccc1)C1CCc2c(cccc2OC)C1.Cl (centres undefined)	inactive	inactive	Non-toxic	inactive	0.29	inactive	0.24	–	–
Br.CCCCCNC1CCc2c(O)cccc2C1 (centres undefined)	inactive	inactive	Non-toxic	inactive	> 5	inactive	–	–	–
Br.CCCCCN(C)C1CCc2c(O)cccc2C1 (centres undefined)	inactive	inactive	Non-toxic	inactive	0.37	inactive	0.28	–	–
COc1cccc2c1CCC(NC(C)C)C2.Cl (centres undefined)	inactive	inactive	Non-toxic	inactive	> 5	inactive	–	–	–
CCCN(CC(C)(C)C)C1CCc2c(cccc2OC)C1.Cl (centres undefined)	inactive	inactive	Non-toxic	inactive	0.19	inactive	0.19	–	–
